According to ChEMBL document CHEMBL1137208, “2-(1-adamantyl)-4-(thio)chromenone-6-carboxylic acids: potent reversible inhibitors of human steroid sulfatase” (J Med Chem, 2004):

Tests used:
[1] = target: T1, Steryl-sulfatase (Homo sapiens, UniProt P08842); test: Inhibitory activity against human steroid sulfatase over-expressed in CHO cells; format: functional, cell-based
T1 sequence (P08842 whole entry): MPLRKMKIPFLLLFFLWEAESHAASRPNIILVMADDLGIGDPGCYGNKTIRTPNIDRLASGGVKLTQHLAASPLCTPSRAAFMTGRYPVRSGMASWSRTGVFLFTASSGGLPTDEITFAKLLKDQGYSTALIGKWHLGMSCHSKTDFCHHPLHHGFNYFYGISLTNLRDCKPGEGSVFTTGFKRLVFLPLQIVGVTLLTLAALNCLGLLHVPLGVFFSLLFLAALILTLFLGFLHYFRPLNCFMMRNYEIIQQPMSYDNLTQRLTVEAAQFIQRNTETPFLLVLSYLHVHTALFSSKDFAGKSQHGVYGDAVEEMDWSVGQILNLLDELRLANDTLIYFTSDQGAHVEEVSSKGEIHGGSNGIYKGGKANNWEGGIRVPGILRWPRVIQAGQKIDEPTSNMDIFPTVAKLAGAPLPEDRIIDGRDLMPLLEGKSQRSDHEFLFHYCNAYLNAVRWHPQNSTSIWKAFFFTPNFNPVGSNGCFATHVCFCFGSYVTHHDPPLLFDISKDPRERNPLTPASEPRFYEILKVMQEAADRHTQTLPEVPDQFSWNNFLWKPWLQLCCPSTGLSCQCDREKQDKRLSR
How it was run: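 Live CHO cells stably expressing human STS, 30 000/well, adhered overnight in phenol red-free RPMI 1640 with 10% FCS. Cells were treated with graded inhibitor for 24 h. Medium was then replaced with the same concentrations plus 0.5 mM 4-MUS for 4 h at 37 °C. Supernatant was stopped at pH 10.4 and read at ex 355/em 460 nm. Signal was normalized to sulforhodamine B protein. Triplicates; IC50 is 50% inhibition.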

[2] = target: T1, Steryl-sulfatase; test: Inhibitory activity against human steroid sulfatase
How it was run: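 Highly purified human STS from stably transfected recombinant CHO cells (purity >95%). Substrate 0.5 mM 4-methylumbelliferyl sulfate, pH 7.5, 37 °C. 4-Methylumbelliferone formed was read by fluorescence after alkalization. Inhibitors were added at graded concentrations from ethanol stocks (final ethanol ≤2%). Ki came from turnover at several substrate and inhibitor levels, using a Hanes plot and a Km/Vmax vs I replot.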

Row | IC50 [1] | Ki [2] | SMILES
1 | > 30 µM | 3.2 µM | O=C(CO)c1ccc2oc(C34CC5CC(CC(C5)C3)C4)cc(=O)c2c1
2 | 0.18 µM | 0.53 µM | O=C(O)c1ccc2sc(C34CC5CC(CC(C5)C3)C4)cc(=O)c2c1
3 | > 30 µM | > 50 µM | NC(=O)c1ccc2oc(C34CC5CC(CC(C5)C3)C4)cc(=O)c2c1
4 | ~30 µM | 32 µM | O=c1cc(C23CC4CC(CC(C4)C2)C3)oc2ccc(CO)cc12
5 | > 30 µM | > 50 µM | N#Cc1ccc2sc(C34CC5CC(CC(C5)C3)C4)cc(=O)c2c1
6 | 12.3 µM | 2.2 µM | O=C(O)C(=O)c1ccc2oc(C34CC5CC(CC(C5)C3)C4)cc(=O)c2c1
7 | > 30 µM | > 50 µM | COC(=O)c1ccc2oc(C34CC5CC(CC(C5)C3)C4)cc(=O)c2c1
8 | 0.024 µM | 0.21 µM | NS(=O)(=O)Oc1ccc2sc(C34CC5CC(CC(C5)C3)C4)cc(=O)c2c1
9 | 9.4 µM | 0.5 µM | O=C(O)c1ccc2oc(C34CC5CC(CC(C5)C3)C4)cc(=O)c2c1
10 | > 30 µM | > 20 µM | O=Cc1ccc2oc(C34CC5CC(CC(C5)C3)C4)cc(=O)c2c1
11 | 0.026 µM | 0.19 µM | NS(=O)(=O)Oc1ccc2oc(C34CC5CC(CC(C5)C3)C4)cc(=O)c2c1
12 | > 30 µM | > 50 µM | O=C(O)Cc1ccc2oc(C34CC5CC(CC(C5)C3)C4)cc(=O)c2c1

Row | SMILES | IC50 [1] | Ki [2]
13 | C[C@]12CC[C@@H]3c4ccc(OS(N)(=O)=O)cc4CC[C@H]3[C@@H]1CCC2=O [EMATE] | 0.02 µM | –
